# Laboratory results as given in ChEMBL document CHEMBL1255475, “Mutant prevention concentrations of four carbapenems against gram-negative rods” (2010).
# Columns and labels:
# [1] = system: Escherichia coli; assay: Ratio of mutant prevention concentration to minimum Inhibitory concentration for beta-lactamase-negative Escherichia coli E348; type: functional
# [2] = system: Escherichia coli; assay: Antibacterial activity against beta-lactamase-positive ESBL-positive Escherichia coli E460 incubated up to 7 days by agar dilution method; type: functional; settings: E460, 168 h
# Procedure, shortened: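 MIC by CLSI agar dilution, with quality-control strains in each run. Beta-lactamase status was set by 30 μg cefazolin Kirby-Bauer disk diffusion. ESBL status was set by cefotaxime and ceftazidime disks (30 μg) with and without clavulanic acid (10 μg).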
# [3] = system: Escherichia coli; assay: Ratio of mutant prevention concentration to minimum Inhibitory concentration for beta-lactamase-positive ESBL-negative Escherichia coli E484; type: functional
# [4] = system: Klebsiella pneumoniae; assay: Ratio of mutant prevention concentration to minimum Inhibitory concentration for beta-lactamase-negative Klebsiella pneumoniae E418; type: functional
# [5] = system: Escherichia coli; assay: Ratio of mutant prevention concentration to minimum Inhibitory concentration for beta-lactamase-negative Escherichia coli E425; type: functional
# [6] = system: Klebsiella pneumoniae; assay: Ratio of mutant prevention concentration to minimum Inhibitory concentration for beta-lactamase-negative Klebsiella pneumoniae E362; type: functional
# [7] = system: Klebsiella pneumoniae; assay: Ratio of mutant prevention concentration to minimum Inhibitory concentration for beta-lactamase-negative Klebsiella pneumoniae E417; type: functional
# [8] = system: Escherichia coli; assay: Ratio of mutant prevention concentration to minimum Inhibitory concentration for beta-lactamase-positive ESBL-negative Escherichia coli E415; type: functional
# [9] = system: Escherichia coli; assay: Ratio of mutant prevention concentration to minimum Inhibitory concentration for beta-lactamase-positive ESBL-negative Escherichia coli E430; type: functional
# [10] = system: Escherichia coli; assay: Ratio of mutant prevention concentration to minimum Inhibitory concentration for beta-lactamase-positive ESBL-positive Escherichia coli E446; type: functional
# [11] = system: Klebsiella pneumoniae; assay: Ratio of mutant prevention concentration to minimum Inhibitory concentration for beta-lactamase-positive ESBL-negative Klebsiella pneumoniae E481; type: functional
# [12] = system: Escherichia coli; assay: Ratio of mutant prevention concentration to minimum Inhibitory concentration for beta-lactamase-negative Escherichia coli E344; type: functional
# [13] = system: Klebsiella pneumoniae; assay: Ratio of mutant prevention concentration to minimum Inhibitory concentration for beta-lactamase-negative Klebsiella pneumoniae E361; type: functional
# [14] = system: Escherichia coli; assay: Ratio of mutant prevention concentration to minimum Inhibitory concentration for beta-lactamase-positive ESBL-positive Escherichia coli E458; type: functional
# [15] = system: Escherichia coli; assay: Antibacterial activity against beta-lactamase-negative Escherichia coli E408 incubated up to 7 days by agar dilution method; type: functional; settings: E408, 168 h
# [16] = system: Klebsiella pneumoniae; assay: Ratio of mutant prevention concentration to minimum Inhibitory concentration for beta-lactamase-negative Klebsiella pneumoniae E360; type: functional
# [17] = system: Escherichia coli; assay: Antibacterial activity against beta-lactamase-positive ESBL-positive Escherichia coli E451 assessed as mutant prevention concentration after overnight incubation; type: functional
# Procedure, shortened: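 Overnight growth on blood trypticase soy agar (35°C, air) was resuspended in 0.9% saline and counted on drug-free Mueller-Hinton agar. […] Colonies were retested by agar dilution to confirm mutants. MPC was the lowest concentration preventing resistant-mutant growth.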
# [18] = system: Escherichia coli; assay: Ratio of mutant prevention concentration to minimum Inhibitory concentration for beta-lactamase-positive ESBL-positive Escherichia coli E451; type: functional
# [19] = system: Escherichia coli; assay: Ratio of mutant prevention concentration to minimum Inhibitory concentration for beta-lactamase-negative Escherichia coli E409; type: functional
# [20] = system: Klebsiella pneumoniae; assay: Ratio of mutant prevention concentration to minimum Inhibitory concentration for beta-lactamase-negative Klebsiella pneumoniae E419; type: functional
# [21] = system: Klebsiella pneumoniae; assay: Ratio of mutant prevention concentration to minimum Inhibitory concentration for beta-lactamase-positive ESBL-positive Klebsiella pneumoniae E476; type: functional
# [22] = system: Escherichia coli; assay: Ratio of mutant prevention concentration to minimum Inhibitory concentration for beta-lactamase-negative Escherichia coli E346; type: functional
# [23] = system: Escherichia coli; assay: Ratio of mutant prevention concentration to minimum Inhibitory concentration for beta-lactamase-positive ESBL-positive Escherichia coli E456; type: functional
# [24] = system: Escherichia coli; assay: Ratio of mutant prevention concentration to minimum Inhibitory concentration for beta-lactamase-positive ESBL-positive Escherichia coli E459; type: functional
# [25] = system: Klebsiella pneumoniae; assay: Ratio of mutant prevention concentration to minimum Inhibitory concentration for beta-lactamase-negative Klebsiella pneumoniae E420; type: functional
# [26] = system: Escherichia coli; assay: Ratio of mutant prevention concentration to minimum Inhibitory concentration for beta-lactamase-negative Escherichia coli E424; type: functional
# [27] = system: Pseudomonas aeruginosa; assay: Antibacterial activity against Pseudomonas aeruginosa P376 incubated up to 7 days by agar dilution method; type: functional; settings: P376, 168 h
# [28] = system: Acinetobacter baumannii; assay: Antibacterial activity against Acinetobacter baumannii A864 assessed as mutant prevention concentration after overnight incubation; type: functional
# [29] = system: Acinetobacter baumannii; assay: Antibacterial activity against Acinetobacter baumannii A912 incubated for 24 h by agar dilution method; settings: A912, 24 h
# [30] = system: Acinetobacter baumannii; assay: Antibacterial activity against Acinetobacter baumannii A892 assessed as mutant prevention concentration after overnight incubation; type: functional
# [31] = system: Pseudomonas aeruginosa; assay: Antibacterial activity against Pseudomonas aeruginosa P353 incubated up to 7 days by agar dilution method; type: functional; settings: P353, 168 h
# [32] = system: Pseudomonas aeruginosa; assay: Antibacterial activity against Pseudomonas aeruginosa P332 incubated up to 7 days by agar dilution method; type: functional; settings: P332, 168 h
# [33] = system: Acinetobacter baumannii; assay: Antibacterial activity against Acinetobacter baumannii A848 incubated up to 7 days by agar dilution method; type: functional; settings: A848, 168 h
# [34] = system: Acinetobacter baumannii; assay: Antibacterial activity against Acinetobacter baumannii A898 incubated for 24 hrs by agar dilution method; settings: A898, 24 h
# [35] = system: Pseudomonas aeruginosa; assay: Antibacterial activity against Pseudomonas aeruginosa P373 incubated up to 7 days by agar dilution method; type: functional; settings: P373, 168 h
# [36] = system: Acinetobacter baumannii; assay: Antibacterial activity against Acinetobacter baumannii A897 incubated up to 7 days by agar dilution method; type: functional; settings: A897, 168 h
# [37] = system: Pseudomonas aeruginosa; assay: Antibacterial activity against Pseudomonas aeruginosa P323 incubated up to 7 days by agar dilution method; type: functional; settings: P323, 168 h
# [38] = system: Acinetobacter baumannii; assay: Antibacterial activity against Acinetobacter baumannii A928 incubated for 24 h by agar dilution method; settings: A928, 24 h
# [39] = system: Pseudomonas aeruginosa; assay: Antibacterial activity against Pseudomonas aeruginosa P319 incubated up to 7 days by agar dilution method; type: functional; settings: P319, 168 h
# [40] = system: Pseudomonas aeruginosa; assay: Antibacterial activity against Pseudomonas aeruginosa P320 incubated up to 7 days by agar dilution method; type: functional; settings: P320, 168 h
# [41] = system: Pseudomonas aeruginosa; assay: Antibacterial activity against Pseudomonas aeruginosa P349 incubated up to 7 days by agar dilution method; type: functional; settings: P349, 168 h
# [42] = system: Acinetobacter baumannii; assay: Antibacterial activity against Acinetobacter baumannii A931 incubated for 24 hrs by agar dilution method; settings: A931, 24 h
# [43] = system: Acinetobacter baumannii; assay: Antibacterial activity against Acinetobacter baumannii A851 incubated for 24 h by agar dilution method; settings: A851, 24 h
# [44] = system: Pseudomonas aeruginosa; assay: Antibacterial activity against Pseudomonas aeruginosa P370 incubated up to 7 days by agar dilution method; type: functional; settings: P370, 168 h
# [45] = system: Pseudomonas aeruginosa; assay: Antibacterial activity against Pseudomonas aeruginosa P327 incubated up to 7 days by agar dilution method; type: functional; settings: P327, 168 h
# [46] = system: Acinetobacter baumannii; assay: Antibacterial activity against Acinetobacter baumannii A865 incubated for 24 h by agar dilution method; settings: A865, 24 h
structure (smiles),measurement,setting,value
C[C@@H](O)[C@H]1C(=O)N2C(C(=O)O)=C(S[C@@H]3CN[C@H](C(=O)Nc4cccc(C(=O)O)c4)C3)[C@H](C)[C@H]12,Ratio,[1],4
same,MIC,[2],0.125 µg/mL
same,Ratio,[3],16
same,Ratio,[4],2
same,Ratio,[5],4
same,Ratio,[6],4
same,Ratio,[7],2
same,Ratio,[8],4
same,Ratio,[9],>8
same,Ratio,[10],4
same,Ratio,[11],2
same,Ratio,[12],4
same,Ratio,[13],4
same,Ratio,[14],16
same,MIC,[15],0.016 µg/mL
same,Ratio,[16],4
same,MPC,[17],1 µg/mL
same,Ratio,[18],16
same,Ratio,[19],8
same,Ratio,[20],2
same,Ratio,[21],4
same,Ratio,[22],4
same,Ratio,[23],16
same,Ratio,[24],2
same,Ratio,[25],4
same,Ratio,[26],4
C[C@@H](O)[C@H]1C(=O)N2C(C(=O)O)=C(S[C@@H]3CN[C@H](CNS(N)(=O)=O)C3)[C@H](C)[C@H]12 [DORIPENEM],MIC,[27],0.5 µg/mL
same,MPC,[28],64 µg/mL
same,Ratio,[1],2
same,MIC,[29],4 µg/mL
same,MIC,[2],0.03 µg/mL
same,Ratio,[3],4
same,MPC,[30],64 µg/mL
same,Ratio,[4],2
same,Ratio,[5],2
same,MIC,[31],0.5 µg/mL
same,Ratio,[6],2
same,Ratio,[7],2
same,MIC,[32],0.25 µg/mL
same,MIC,[33],8 µg/mL
same,Ratio,[8],2
same,Ratio,[9],4
same,MIC,[34],2 µg/mL
same,Ratio,[10],2
same,Ratio,[11],4
same,MIC,[35],0.5 µg/mL
same,Ratio,[12],2
same,MIC,[36],0.5 µg/mL
same,Ratio,[13],2
same,MIC,[37],0.5 µg/mL
same,MIC,[38],0.5 µg/mL
same,Ratio,[14],2
same,MIC,[15],0.03 µg/mL
same,MIC,[39],2 µg/mL
same,Ratio,[16],2
same,MIC,[40],0.25 µg/mL
same,MPC,[17],0.06 µg/mL
same,Ratio,[18],2
same,MIC,[41],0.5 µg/mL
same,Ratio,[19],4
same,Ratio,[20],2
same,Ratio,[21],4
same,MIC,[42],1 µg/mL
same,Ratio,[22],2
same,Ratio,[23],8
same,MIC,[43],4 µg/mL
same,MIC,[44],0.25 µg/mL
same,MIC,[45],0.25 µg/mL
same,Ratio,[24],4
same,Ratio,[25],1
same,Ratio,[26],2
same,MIC,[46],8 µg/mL
C[C@@H](O)[C@H]1C(=O)N2C(C(=O)O)=C(SCCNC=N)C[C@H]12 [IMIPENEM ANHYDROUS],MPC,[28],64 µg/mL
same,MPC,[30],64 µg/mL
same,MPC,[17],0.5 µg/mL
C[C@@H](O)[C@H]1C(=O)N2C(C(=O)O)=C(S[C@@H]3CN[C@H](C(=O)N(C)C)C3)[C@H](C)[C@H]12 [MEROPENEM],MIC,[27],1 µg/mL
same,MIC,[29],2 µg/mL
same,MIC,[2],0.03 µg/mL
same,MIC,[31],2 µg/mL
same,MIC,[32],1 µg/mL
same,MIC,[33],8 µg/mL
same,MIC,[34],2 µg/mL
same,MIC,[35],0.5 µg/mL
same,MIC,[36],0.5 µg/mL
same,MIC,[37],0.5 µg/mL
same,MIC,[38],1 µg/mL
same,MIC,[39],2 µg/mL
same,MIC,[40],0.5 µg/mL
same,MPC,[17],0.06 µg/mL
same,MIC,[41],1 µg/mL
same,MIC,[42],1 µg/mL
same,MIC,[43],4 µg/mL
same,MIC,[44],0.25 µg/mL
same,MIC,[45],0.25 µg/mL
same,MIC,[46],8 µg/mL
